According to publication PMC6959550 (Journal of medicinal chemistry, 2017):

Columns and labels:
TRPV1 [1] = target: T1, TRPV1 (Homo sapiens, UniProt Q8NER1); assay: Activity type at TRPV1
TRPV1 [2] = target: T1, TRPV1; type: binding; conditions: human versus rat TRPV1
TRPV1 [3] = target: T1, TRPV1; assay: Predicted improvement of specific to nonspecific binding from Kd/Ki and Log P; conditions: from Log P values
TRPV1 [4] = target: T1, TRPV1; assay: Time course of binding of 13 to human TRPV1 and its release
How it was run: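 Membranes (~20 μg protein) from CHO cells expressing human TRPV1 were incubated with the tritiated test ligand in DPBS with 0.25 mg/mL BSA at 37 °C for varied times. Alternatively, after 60 min, 50 nM unlabeled reference vanilloid was added for varied times at 37 °C or at 0 °C after chilling. Workup: α1-acid glycoprotein (2 mg/mL stock), 10 min at 0 °C, pelleting, scintillation counting. Values relative to controls; triplicate means.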

TRPV1 [5] = target: T1, TRPV1; type: binding; conditions: treated versus control

T1 sequence (Q8NER1 whole entry): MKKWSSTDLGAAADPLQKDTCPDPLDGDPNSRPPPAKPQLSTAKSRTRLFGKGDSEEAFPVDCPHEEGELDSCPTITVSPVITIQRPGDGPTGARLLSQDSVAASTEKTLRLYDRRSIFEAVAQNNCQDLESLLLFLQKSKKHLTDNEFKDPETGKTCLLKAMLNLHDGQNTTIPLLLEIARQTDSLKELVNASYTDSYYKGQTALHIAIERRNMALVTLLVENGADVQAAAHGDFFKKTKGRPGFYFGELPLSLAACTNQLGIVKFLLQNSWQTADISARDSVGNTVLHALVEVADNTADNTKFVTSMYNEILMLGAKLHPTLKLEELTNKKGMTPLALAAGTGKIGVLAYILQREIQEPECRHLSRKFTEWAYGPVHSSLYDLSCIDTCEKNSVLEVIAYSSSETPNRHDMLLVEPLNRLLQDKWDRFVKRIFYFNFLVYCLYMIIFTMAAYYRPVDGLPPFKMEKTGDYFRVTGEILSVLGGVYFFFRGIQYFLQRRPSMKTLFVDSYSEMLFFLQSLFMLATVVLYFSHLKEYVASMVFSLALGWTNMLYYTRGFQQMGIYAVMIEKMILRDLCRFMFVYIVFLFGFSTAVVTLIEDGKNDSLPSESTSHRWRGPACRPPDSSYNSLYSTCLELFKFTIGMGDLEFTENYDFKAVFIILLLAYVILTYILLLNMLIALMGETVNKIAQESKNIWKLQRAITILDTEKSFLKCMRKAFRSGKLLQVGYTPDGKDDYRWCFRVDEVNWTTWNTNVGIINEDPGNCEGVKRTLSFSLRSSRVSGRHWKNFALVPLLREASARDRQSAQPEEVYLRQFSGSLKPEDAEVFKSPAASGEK

SMILES	activity (TRPV1 [1])	human TRPV1 less sensitive (weaker binding) than rat/rodent TRPV1 (TRPV1 [2])	Improvement over 1 from the formula ((Kd RTX × 10^LogP RTX)/(Ki compound × 10^Log P compound)) (TRPV1 [3]) [fold]	specific binding at 0 °C over the time for assay workup (TRPV1 [4]; 0 °C, after nonradioactive 1 (50 nM))	time by which specific binding was largely complete (TRPV1 [4]; 37 °C) [min]	time for almost full release of specifically bound ligand (TRPV1 [4]; 37 °C, after nonradioactive 1 (50 nM)) [min]	change of affinity by PMA and cyclosporin A treatment (TRPV1 [5])
CC(C)(C)c1ccc2c(c1)CC[C@H]2NC(=O)Nc1cccc2cnccc12 [A-778317, 1-((R)-5-tert-butyl-indan-1-yl)3-isoquinolin-5-yl-urea]	antagonist	–	–	–	–	–	–
C=C(C)[C@]12C[C@@H](C)[C@@]34O[C@](Cc5ccccc5)(O[C@@H]1[C@@H]3C=C(COC(=O)Cc1ccc(O)c(OC)c1)C[C@]1(O)C(=O)C(C)=C[C@@H]41)O2 [compound 1, resiniferatoxin]	agonist	approximately 20 fold	1	–	–	–	–
CC1CCN(c2nc(C(F)(F)F)ccc2CNC(=O)Nc2cccc3c2OCC(=O)N3)CC1 [compound 12, 1-((2-(4-methylpiperidin-1-yl)-6-(trifluoromethyl)pyridin-3-yl)methyl)-3-(3-oxo-3,4-dihydro-2H-benzo[b][1,4]oxazin-8-yl)urea]	antagonist	–	45.6	–	–	–	–
[3H]CC1([3H])CCN(c2nc(C(F)(F)F)ccc2CNC(=O)Nc2cccc3c2OCC(=O)N3)CC1 [compound 13, 1-((2-(4-(methyl-[^3H])piperidin-1-yl-4-[^3H])-6-(trifluoromethyl)pyridin-3-yl)methyl)-3-(3-oxo-3,4-dihydro-2H-benzo[b][1,4]oxazin-8-yl)urea]	–	–	–	stable	≤ 5	≤ 2	no appreciable change
